Measurements from different studies.
Lines come from different studies, so protocols differ.
EGFR del746-750: Epidermal growth factor receptor (EGFR, Homo sapiens, UniProt P00533, del746-750)
EGFR T790M: Epidermal growth factor receptor (EGFR, Homo sapiens, UniProt P00533, T790M)
EGFR del752-759: Epidermal growth factor receptor (EGFR, Homo sapiens, UniProt P00533, del752-759)
EGFR L858R/T790M: Epidermal growth factor receptor (EGFR, Homo sapiens, UniProt P00533, L858R/T790M)
EGFR G719C: Epidermal growth factor receptor (EGFR, Homo sapiens, UniProt P00533, G719C)

N#Cc1ccc(Nc2ccc3[nH]c(=O)[nH]c3c2)c(Cl)c1
remaining binding (Epidermal growth factor receptor (EGFR, Homo sapiens, UniProt P00533, del747-750/T751S); cell-free assay, competition with immobilised ligand; 1 µM): 100%

CN(C)c1nccc(-c2cnc3ncccn23)n1
remaining binding (EGFR del746-750; binding; 1 µM): 60%

CCC(=O)N[C@H]1CC[C@@H](C(=O)N(C)c2ccc(-c3nc4ccccc4o3)cc2)C1
remaining binding (Epidermal growth factor receptor (EGFR, Homo sapiens, UniProt P00533, del747-752/P753S); cell-free assay, competition with immobilised ligand; 1 µM): 79%

Nc1ncnc2occ(-c3ccc(NC(=O)Nc4cc(C(F)(F)F)ccc4F)cc3)c12
remaining signal (EGFR del746-750; cell-free assay; 20 µM): 34%

C[C@H]1CCN(c2nccc(-c3cnn4ncccc34)n2)C1
remaining binding (EGFR T790M; binding; 1 µM): 76%

COc1cc(-c2cn(C3CCc4ccccc4N(CC(F)(F)F)C3=O)nn2)ccc1-n1ccc(C)n1 (stereo not shown)
remaining binding (EGFR del746-750; cell-free assay, competition with immobilised ligand; 1 µM): 100%

N[C@H]1CCN(c2nccc(-c3cnn4ncccc34)n2)C1
remaining binding (EGFR del752-759; binding; 1 µM): 88%

COc1cc(-c2cc(-c3ccc(N4CCNCC4)cc3)cnc2N)cc(OC)c1OC
inhibition (EGFR L858R/T790M; enzyme activity, inhibitor; 0.1 µM): 0%

Cc1cnc(NC2CCOCC2)nc1-n1cnc(C(=O)NC(CN)c2cc(F)cc(Cl)c2)c1 (stereo not shown)
remaining activity (Epidermal growth factor receptor (EGFR, Homo sapiens, UniProt P00533); enzyme activity, inhibitor, radiometric; 1 µM): 108%

Cc1ccc(C(=O)Nc2ccc(CN3CCN(C)CC3)c(C(F)(F)F)c2)cc1C#Cc1cnc2cccnn12
remaining signal (Epidermal growth factor receptor (EGFR, Homo sapiens, UniProt P00533, L858R); cell-free assay; 23.5 nM): 95%

Cc1nc(Cc2cccc(C(F)(F)F)c2)sc1-c1ccc(C(N)=O)nc1
remaining binding (EGFR G719C; cell-free assay, competition with immobilised ligand; 1 µM): 94%

Cc1cc(NC(=O)c2cccc3cc(-c4cccc5[nH]nc(N)c45)ccc23)ccc1F
activity vs control (EGFR L858R/T790M; enzyme activity, inhibitor; 0.1 µM): 103%

Cn1nc(C(=O)NCc2ccc(C(=O)O)cc2)cc1-c1ccc2[nH]ccc2c1
remaining binding (EGFR del752-759; cell-free assay, competition with immobilised ligand; 0.1 µM): 94%

F[C@@H]1CCN(c2nccc(-c3cnn4ncccc34)n2)C1
remaining binding (EGFR G719C; binding; 1 µM): 100%

Cc1ccc(NC(=O)c2ccc(C)c(C(F)(F)F)c2)cc1C#Cc1nn(C2CCC(O)CC2)c2ncnc(N)c12 (stereo not shown)
remaining signal (EGFR L858R/T790M; cell-free assay; 10 µM): 0%

CN(CCCC(F)(F)F)c1nccc(-c2cnn3ncccc23)n1
remaining binding (Epidermal growth factor receptor (EGFR, Homo sapiens, UniProt P00533, L861Q); binding; 1 µM): 73%

Cc1nc(C2CCN(C(=O)c3ccc(OC(F)(F)F)cc3N)CC2)c2ncc(N3CCN(C)CC3)cc2n1
remaining binding (Epidermal growth factor receptor (EGFR, Homo sapiens, UniProt P00533, A750P/del747-749); cell-free assay, competition with immobilised ligand; 1 µM): 70%

COc1ccnn2ncc(-c3ccnc(N(C)C)n3)c12
remaining binding (EGFR T790M; binding; 1 µM): 100%

CC/C(=N\NC(=O)NCc1cccc(O)c1)c1ccc(O)c(C)c1O
inhibition (EGFR L858R/T790M; enzyme activity, inhibitor; 0.1 µM): 0.1%
